Source: ChEMBL document CHEMBL3244398, “Oxidative and cardiovascular studies on natural and synthetic catecholamines” (J Med Chem, 1978)

Key:
Rattus norvegicus = assay: Acute pressor activity in iv dosed Sprague-Dawley rat assessed as duration of arterial systolic blood pressure by 30 mmHg maintenance; format: functional, Artery
How it was run: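 Iv jugular-cannula dosing was used in male normotensive Sprague-Dawley rats (380 ± 20 g), with arterial pressure recorded by carotid cannula and transducer. Six doses over a tenfold range were each given to four animals. Duration is the seconds for which blood pressure was […].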

Compound | Time (Rattus norvegicus) | pKa (physchem)
C[C@H](N)Cc1ccc(O)c(O)c1 | 34 s | –
C[C@@H](N)Cc1ccc(O)c(O)c1 | 20 s | –
CC(N)Cc1ccc(O)c(O)c1 (racemic) | 22 s | 10
CNCC(C)c1ccc(O)c(O)c1 (racemic) | 28 s | 10.5
CC(CN)c1ccc(O)c(O)c1.Cl (racemic) | 29 s | 10
CNCC(OC)c1ccc(O)c(O)c1.Cl (racemic) | 21 s | 9.5
NCC(O)c1ccc(O)c(O)c1 (racemic) | 32 s | 9
CNCCc1ccc(O)c(O)c1 [DEOXIEPINEPHRINE] | 18 s | 10.5
CNC [DIMETHYLAMINE] | – | 10.8
NCCc1ccc(O)c(O)c1 [DOPAMINE] | 32 s | 10
CNC[C@H](O)c1ccc(O)c(O)c1 [EPINEPHRINE] | 12 s | 9.5
CN [METHYLAMINE] | – | 10.6
NC[C@H](O)c1ccc(O)c(O)c1 [NOREPINEPHRINE] | 32 s | –
